Data set [1] can be described thus: Thermodynamic solubility of the compound in pH 6.8 phosphate buffer after 24 hrs by HPLC analysis. It counts as physicochemical. The conditions noted are these: read-out: Therm_solubility. The method in brief: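 Excess solid in pH 6.8 phosphate buffer was shaken 24 h at 25 °C and centrifuged (3000 and 11000 rpm, 10 min). Supernatant was diluted in 50% aqueous acetonitrile and quantified by reversed-phase HPLC (0.1% phosphoric acid/acetonitrile, 40 °C column, UV 210 nm).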

The nature of data set [2]: Drug metabolism in human liver microsomes assessed per mg protein after 15 mins. The format is ADME, microsome. The conditions noted are these: read-out: Drug metabolism. In a few lines: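 Compound was incubated 15 min with human liver microsomes at 1 mg protein/mL; the value is reported as percent metabolized.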
Data set [3] has as its target T1, Glucose-dependent insulinotropic receptor (Homo sapiens, UniProt Q8TDV5).
T1 sequence (Q8TDV5 whole entry): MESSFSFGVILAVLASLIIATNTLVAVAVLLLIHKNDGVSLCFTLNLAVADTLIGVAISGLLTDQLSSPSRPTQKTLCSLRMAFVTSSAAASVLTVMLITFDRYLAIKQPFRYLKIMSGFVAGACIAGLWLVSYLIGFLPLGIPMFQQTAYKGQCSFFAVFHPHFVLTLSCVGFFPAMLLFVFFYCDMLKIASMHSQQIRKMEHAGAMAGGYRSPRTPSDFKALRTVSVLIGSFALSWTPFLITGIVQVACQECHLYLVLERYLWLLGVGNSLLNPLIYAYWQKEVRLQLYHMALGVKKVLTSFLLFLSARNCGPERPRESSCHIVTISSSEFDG
Nature of the data set: Agonist activity at human GPR119 expressed in Flp-In-T-Rex-HEK293 cells assessed as stimulation of cAMP level measured after 30 mins by HTRF assay. The format is functional, cell-based. In a few lines:
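Flp-In-T-Rex-HEK293 cells overexpressing human GPR119 were induced with tetracycline for 24 h, then seeded at 5000 cells/well in DMEM with 1 mM IBMX and 0.01% BSA. Cells were exposed to compound for 30 min at 37 °C, and cAMP was read by HTRF (HiRange kit). Basal cAMP was subtracted, and EC50 is the concentration giving 50% of maximal response on dose-response curves.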
A general note: cAMP levels reflect the balance of adenylyl cyclase and phosphodiesterase activity.

Data set [4] can be described thus: Clearance in Sprague-Dawley rat at 3 mg/kg, iv administered as single dose by LC-MS/MS analysis. The conditions noted are these: in vivo. It counts as ADME, organism-based. The method in brief:
(§1)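 Fasted male Sprague-Dawley rats received a single dose, either 3 mg/kg iv in 20% 2-hydroxypropyl-β-cyclodextrin or 10 mg/kg orally in 0.5% methylcellulose with 0.1% Tween80. Tail-vein blood was taken at each time point and spun to plasma. Analyte was quantified by LC-MS/MS, and parameters were derived by non-compartmental analysis.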

Data set [5] in a line: Oral bioavailability in Sprague-Dawley rat at 10 mg/kg administered as single dose by LC-MS/MS analysis. It counts as ADME, organism-based. The conditions noted are these: in vivo. The method in brief: as §1
A short description of data set [6]: AUC (0 to infinity) in Sprague-Dawley rat at 10 mg/kg, po administered as single dose by LC-MS/MS analysis. The format is ADME, organism-based. The settings on record: in vivo. Set-up: dose 10 mg/kg, route oral, time infinity. The method in brief:
as §1

Data set [7] is described as follows: Volume of distribution at steady state in Sprague-Dawley rat at 3 mg/kg, iv administered as single dose by LC-MS/MS analysis. The settings on record: in vivo, read-out: Vdss. It counts as ADME, organism-based. In a few lines:
as §1

A short description of data set [8]: Permeability of the compound at pH 6.2 by PAMPA. The format is physicochemical. The settings on record: read-out: permeability. On the technique in general: The PAMPA barrier holds no transporters, so it reflects passive diffusion.
Data set [9] is described as follows: Half life in Sprague-Dawley rat at 3 mg/kg, iv administered as single dose by LC-MS/MS analysis. The format is ADME, organism-based. The conditions noted are these: in vivo. The method in brief:
as §1

The structures appear in SMILES notation. In brackets after ≈: the same amount, converted by molar mass. A value given as a limit tells only on which side of the number the result lay.

For the molecule `CC(C)(OC(=O)N1CCC(n2ncc3cc(-c4ccc(S(C)(=O)=O)cc4)ncc32)CC1)C(F)F`, the solubility thermodynamic at 24 h in data set [1] is 0.28 µM (≈ 0.138 µg/mL).
The same measure, in the same setting: the same measure for `CC(C)OC(=O)N1CCC(n2ncc3cc(-c4ccc(S(C)(=O)=O)cc4)ncc32)CC1`: 1.51 µM (≈ 0.668 µg/mL).
Turning to `CC(C)COC(=O)N1CCC(n2ncc3cc(-c4ccc(S(C)(=O)=O)cc4)ncc32)CC1`, the solubility thermodynamic at 24 h in data set [1] stood at 1.18 µM (≈ 0.539 µg/mL).
In the case of `CCNC(=O)c1cc(F)c(-c2cc3cnn(C4CCN(C(=O)OC(C)C)CC4)c3cn2)cc1F`, the metabolised at 0.25 h in data set [2] is 12.4%. The solubility thermodynamic at 24 h in data set [1] was found to be 2.84 µM (≈ 1.34 µg/mL).
As to `CCc1cnc(N2CCC(n3ncc4cc(-c5ccc(S(C)(=O)=O)cc5)ncc43)CC2)nc1`, the solubility thermodynamic at 24 h in data set [1] was found to be 0.26 µM (≈ 0.12 µg/mL).
`CCc1cnc(N2CCC(n3nnc4cc(-c5ccc(S(C)(=O)=O)cc5)ncc43)CC2)nc1`: the solubility thermodynamic at 24 h in [1] worked out at 0.28 µM (≈ 0.13 µg/mL). In data set [3], the EC50 turned out to be 0.021 µM.
On the same counts, the results for `CCNC(=O)c1c(C)cc(-c2cc3nnn(C4CCN(c5ncc(CC)cn5)CC4)c3cn2)cc1C` are 5.01 µM (≈ 2.43 µg/mL) and 0.027 µM.
On the same counts, the results for `CCNC(=O)c1ccc(-c2cc3nnn(C4CCN(c5ncc(CC)cn5)CC4)c3cn2)cc1Cl` are < 0.16 µM and 0.018 µM.
As for `CCNC(=O)c1ccc(-c2cc3nnn(C4CCN(c5ncc(CC)cn5)CC4)c3cn2)c(F)c1F`, in [3], the EC50 was determined as 0.01 µM.
On to `CC(C)OC(=O)N1CCC(n2nnc3cc(-c4cc(F)c(C(=O)N5CCC5)cc4F)ncc32)CC1`, for which the metabolised at 0.25 h in [2] was 5.4%. For the same molecule, in data set [1], the solubility thermodynamic at 24 h worked out at 2.7 µM (≈ 1.31 µg/mL). Also, the EC50 in [3] worked out at 0.061 µM.
Take `CCc1cnc(N2CCC(n3nnc4cc(-c5ccc(S(C)(=O)=O)c(F)c5)ncc43)CC2)nc1`: the solubility thermodynamic at 24 h in data set [1] was < 0.15 µM. In addition, the EC50 in data set [3] was 0.009 µM.
On the same counts, the results for `CCNC(=O)c1ccc(-c2cc3nnn(C4CCN(c5ncc(CC)cn5)CC4)c3cn2)c(C(F)(F)F)c1` are 1.2 µM (≈ 0.629 µg/mL) and 0.06 µM.
On the same counts, the results for `CCNC(=O)c1ccc(-c2cc3nnn(C4CCN(c5ncc(CC)cn5)CC4)c3cn2)cc1C(F)(F)F` are 0.51 µM (≈ 0.268 µg/mL) and 0.039 µM.
Turning to `CCNC(=O)c1cc(F)c(-c2cc3nnn(C4CCN(C(=O)OC(C)C)CC4)c3cn2)cc1F`, the metabolised at 0.25 h in data set [2] was 11%. Besides, the solubility thermodynamic at 24 h in data set [1] was determined as 5.5 µM (≈ 2.6 µg/mL). Besides, in data set [3], the EC50 came to 0.037 µM.
Consider `CCNC(=O)c1cc(F)c(-c2cc3nnn(C4CCN(c5ncc(CC)cn5)CC4)c3cn2)cc1F`, for which the solubility thermodynamic at 24 h in [1] stood at 0.24 µM (≈ 0.118 µg/mL). Besides, in data set [3], the EC50 was determined as 0.002 µM.
Turning to `CCc1cnc(N2CCC(n3ncc4cc(-c5ccc(S(C)(=O)=O)cc5)c(C)cc43)CC2)nc1`, the EC50 in data set [3] was 0.07 µM.
With `CCc1cnc(N2CCC(n3ncc4cc(-c5ccc(S(C)(=O)=O)cc5)ccc43)CC2)nc1`, the solubility thermodynamic at 24 h in [1] was < 0.11 µM. Also, the 50% effective concentration (EC50) in data set [3] turned out to be 0.014 µM.
As for `CCNC(=O)c1ccc(-c2cc3nnn(C4CCN(c5ncc(CC)cn5)CC4)c3cn2)c(C)c1`, the solubility thermodynamic at 24 h in [1] was < 0.09 µM. In addition, in data set [3], the EC50 was 0.019 µM.
On the same counts, the results for `CCc1cnc(N2CCC(n3nnc4cc(-c5ccc(S(C)(=O)=O)cc5)ccc43)CC2)nc1` are < 0.13 µM and 0.031 µM.
`CC(C)OC(=O)N1CCC(n2nnc3cc(-c4cc(F)c(C(=O)N5CCCC5)cc4F)ncc32)CC1` had a clearance in [4] of 1.63 L/h/kg. Besides, in data set [2], the metabolised at 0.25 h was 9.3%. Moreover, the bioavailability in [5] was 16.7%. The solubility thermodynamic at 24 h in data set [1] was 15.9 µM (≈ 7.93 µg/mL). Also, in [6], the AUC(0-inf) is 1.03 µg·h/mL. The Vd in data set [7] was 0.557 L/kg. In addition, in data set [3], the EC50 stood at 0.065 µM. Further, in data set [8], the Papp is 970 nm/s. For the same molecule, the half-life in [9] is 14.5 min.
As to `CCc1cnc(N2CCC(n3nnc4cc(-c5ccc(S(C)(=O)=O)cc5F)ncc43)CC2)nc1`, the solubility thermodynamic at 24 h in [1] is < 0.12 µM. Moreover, in [3], the EC50 amounted to 0.007 µM.
For `CC(C)NC(=O)c1cc(F)c(-c2cc3nnn(C4CCN(C(=O)OC(C)C)CC4)c3cn2)cc1F`, in that order: 0.84 µM (≈ 0.409 µg/mL) and 0.033 µM.
On the same counts, the results for `CCNC(=O)c1ccc(-c2cc3nnn(C4CCN(c5ncc(CC)cn5)CC4)c3cn2)c(Cl)c1` are 0.24 µM (≈ 0.118 µg/mL) and 0.013 µM.
As to `CCNC(=O)c1ccc(-c2cc3nnn(C4CCN(c5ncc(CC)cn5)CC4)c3cn2)cc1C`, in data set [1], the solubility thermodynamic at 24 h is 1.79 µM (≈ 0.842 µg/mL). Further, the EC50 in data set [3] came out at 0.018 µM.
On the same counts, the results for `CCNC(=O)c1cc(C)c(-c2cc3nnn(C4CCN(c5ncc(CC)cn5)CC4)c3cn2)c(C)c1` are 1.86 µM (≈ 0.901 µg/mL) and 0.083 µM.
Take `CCNC(=O)c1ccc(-c2cc3nnn(C4CCN(c5ncc(CC)cn5)CC4)c3cn2)c(F)c1`: the EC50 in data set [3] came out at 0.015 µM.
Still for that read-out and setting: then `CCc1cnc(N2CCC(n3ncc4c(C)c(-c5ccc(S(C)(=O)=O)cc5)ccc43)CC2)nc1`, with 3.42 µM.

As a reminder, the EC50 is the concentration at which the effect is half-maximal. Usually clearance stands for a measure of how efficiently the substance is removed, as volume per time. A lower clearance goes with inefficient removal. What is called bioavailability is dose-corrected exposure relative to a reference, in per cent. The low end stands for little systemic uptake, the high end for much systemic uptake. As a reminder, the AUC(0-inf) is total exposure, with the tail of the curve extrapolated. A high value points to more exposure. As usually defined, the half-life is the time in which the quantity being followed falls by half. The low end stands for fast loss, the high end for slow loss.
